# ChEMBL document CHEMBL1154279, “Cytotoxic compounds from the stems of Cinnamomum tenuifolium” (J Nat Prod, 2009)
# How the values were obtained:
# [1] = system: LNCaP; assay: Cytotoxicity against human LNCAP cells after 72 hrs by XTT assay; type: functional, cell-based; conditions: 24 h, in the assay text read “after 24 hrs” for “after 72 hrs”
# Procedure, shortened: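 Prostate cancer cells in RPMI-1640 with 10% FBS, 37 °C, 5% CO2, grown to 70–80% confluence and treated at 0.1–100 µM for 24, 48 and 72 h. XTT labeling for 4 h at 37 °C, absorbance 450 nm (reference 650 nm) against control wells. IC50 derived from the mean of eight wells; taxol and cisplatin served as positive controls.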
# [2] = system: DU-145; assay: Cytotoxicity against human DU145 cells after 72 hrs by XTT assay; type: functional, cell-based; conditions: DU-145, 24 h, in the assay text read “after 24 hrs” for “after 72 hrs”
compound,measurement,setting,value
C=C1OC(=O)/C(=C\CCCCCCCCCCCCCCCCCCCCCCCCCC)[C@@H]1O [TENUIFOLIDE A],IC50,[1],450 µM
same,IC50,[2],211 µM
CC(C)C1=CC(=O)[C@]2(C)O[C@@]1(O)[C@@H]1[C@H](C)CC[C@@H]12 [ALPINENONE],IC50,[1],67.1 µM
same,IC50,[2],267 µM
